# Active and inactive are the calls of the source. The rule behind the calls is not given here.
# How the values were obtained:
# [1] = Inhibition of CRAC in human Jurkat T cells assessed as increase in TG-stimulated intracellular calcium depletion measured every 8 secs by Ca2+ dye based fluorescence assay; format: cell-based
# [2] = Inhibition of CRAC in rat RBL2H3 cells assessed blockade of IP3-induced calcium flux pretreated for 30 to 60 mins followed by IP3 addition by Qpatch analysis; format: cell-based; details: RBL-2H3
# [3] = Inhibition of […] in thapsigargin-stimulated human Jurkat T cells assessed as blockade of intracellular calcium flux by fluo-4-AM dye based FLIPR assay; format: cell-based
# [4] = (§1) Inhibition of endoplasmic reticulum calcium channel in human MDA-MB-231 cells assessed as reduction in endoplasmic reticulum intracellular calcium release pretreated for 15 mins followed by SERCA inhibitor CPA addition measured after 700 secs by PBX dye based FLIPR assay; format: cell-based
# Summary of the method: (§2)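 Same MDA-MB-231 PBX-dye FLIPR protocol: 15 min compound pretreatment at room temperature, then BAPTA (500 µM) and CPA (10 µM) to deplete ER stores. Peak 1 height after CPA addition (ER Ca2+ release) expressed as % inhibition relative to the DMSO control. Excitation 470–495 nm, emission 515–575 nm.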
# [5] = target: T1, Calcium release-activated calcium channel protein 1 (Homo sapiens, UniProt Q96D31); assay: Inhibition of […] Orai1-medited store operated calcium entry in human MDA-MB-231 cells pretreated for 15 mins followed by BAPTA addition by PBX dye based FLIPR assay; format: cell-based
# Summary of the method: (§3)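 MDA-MB-231 cells seeded 2×10^3/well and used 3 days later. Loaded 1 h at 37 °C with 2 µM PBX calcium dye, 5% signal enhancer and 500 µM probenecid in PSS, pH 7.3. Compound pretreated 15 min at room temperature. Then 500 µM BAPTA, 10 µM CPA, and 0.5 mM CaCl2 700 s after CPA. Read-out: peak 2 height as % inhibition vs DMSO. 95% CI, n = 4.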
# Target sequence in this assay (Q96D31 whole entry): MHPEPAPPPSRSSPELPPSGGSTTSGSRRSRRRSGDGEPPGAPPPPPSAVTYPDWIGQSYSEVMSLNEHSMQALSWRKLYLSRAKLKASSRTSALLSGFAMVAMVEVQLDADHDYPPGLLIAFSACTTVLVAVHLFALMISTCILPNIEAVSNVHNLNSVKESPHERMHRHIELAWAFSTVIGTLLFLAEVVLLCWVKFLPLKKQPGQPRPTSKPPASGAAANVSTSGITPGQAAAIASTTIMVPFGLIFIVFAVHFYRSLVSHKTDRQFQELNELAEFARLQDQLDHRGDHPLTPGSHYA
# MDA-MB-231 = assay: as §1, with “release at 100 uM” for “release”, “assay relative to control” for “assay”; format: cell-based; summary of the method: as §2
# [6] = target: T1, Calcium release-activated calcium channel protein 1; assay: Inhibition of […] Orai1-medited store operated calcium entry in human MDA-MB-231 cells at 100 uM pretreated for 15 mins followed by BAPTA addition by PBX dye based FLIPR assay relative to control; format: cell-based; summary of the method: as §3
# Target sequence in this assay (Q96D31 whole entry, looked up): as the sequence (Q96D31 whole entry) above
# [7] = target: T1, Calcium release-activated calcium channel protein 1; assay: Inhibition of […] Orai1-medited store operated calcium entry in human MDA-MB-231 cells at 10 uM pretreated for 15 mins followed by BAPTA addition by PBX dye based FLIPR assay relative to control; format: cell-based; summary of the method: as §3
# Target sequence in this assay (Q96D31 whole entry, looked up): as the sequence (Q96D31 whole entry) above
# [8] = target: Transient receptor potential cation channel subfamily V member 1 (Rattus norvegicus) (UniProt O35433); assay: Inhibition of rat TRPV1 expressed in HEK293 cells assessed as reduction in capsaicin-induced calcium flux up to 100 uM pretreated for 300 secs followed by capsaicin addition by calcium 4-dye based FLIPR assay; format: cell-based
# Summary of the method: (§4)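 HEK293 cells transfected with rat TRPV1 or rat TRPM8 plasmid using Lipofectamine 2000, plated at 10,000/well and assayed 48 h after transfection. Calcium 4 dye loaded 30 min at 37 °C in PSS with 1.8 mM CaCl2. Compound added 300 s before agonist: capsaicin 100 nM for TRPV1, menthol 100 µM for TRPM8. Fluorescence read on FLIPR.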
# [9] = target: Transient receptor potential cation channel subfamily M member 8 (Rattus norvegicus) (UniProt Q8R455); assay: Inhibition of rat TRPM8 expressed in HEK293 cells assessed as reduction in menthol-induced calcium flux up to 100 uM pretreated for 300 secs followed by menthol addition by calcium 4-dye based FLIPR assay; format: cell-based; summary of the method: as §4
# [10] = target: Voltage-dependent N-type calcium channel subunit alpha-1B (Homo sapiens) (UniProt Q00975); assay: Inhibition of Cav2.2 in human SH-SY5Y cells assessed as reduction in KCl/CaCl2-induced calcium flux up to 100 uM pretreated for 300 secs followed by KCl/CaCl2 addition measured in presence of nifedipine by calcium 4-dye based FLIPR assay; format: cell-based
# Summary of the method: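 SH-SY5Y cells plated at 50,000/well and used 48 h later. Loaded 30 min at 37 °C/5% CO2 with Calcium 4 dye in PSS containing 1.8 mM CaCl2. Nifedipine 10 µM present. Compound added 300 s before stimulation with KCl (90 mM)/CaCl2 (5 mM). Calcium flux read on FLIPR.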
# hERG (KCNH2) = hERG (KCNH2) (Homo sapiens, UniProt Q12809); assay: Inhibition of human ERG at 10 uM relative to control
# [11] = Half life in human liver microsomes; format: ADME, microsome
# [12] = Half life in mouse liver microsomes; format: ADME, microsome
# [13] = Solubility of the compound in alpha minimum essential medium; format: physicochemical
# [14] = Stability of the compound in M1/M0 H2O; format: ADME
# [15] = Lipophilicity, log P of the compound; format: physicochemical; details: octanol/water
# [16] = target: Voltage-dependent L-type calcium channel subunit alpha-1C (Homo sapiens, UniProt Q13936); assay: Inhibition of Cav1.2 (unknown origin) up to 100 uM
# [17] = target: Voltage-dependent L-type calcium channel subunit alpha-1D (Homo sapiens) (UniProt Q01668); assay: Inhibition of Cav1.3 (unknown origin) up to 100 uM
# Chain of Voltage-dependent L-type calcium channel subunit alpha-1D (Homo sapiens) (Q01668 whole entry): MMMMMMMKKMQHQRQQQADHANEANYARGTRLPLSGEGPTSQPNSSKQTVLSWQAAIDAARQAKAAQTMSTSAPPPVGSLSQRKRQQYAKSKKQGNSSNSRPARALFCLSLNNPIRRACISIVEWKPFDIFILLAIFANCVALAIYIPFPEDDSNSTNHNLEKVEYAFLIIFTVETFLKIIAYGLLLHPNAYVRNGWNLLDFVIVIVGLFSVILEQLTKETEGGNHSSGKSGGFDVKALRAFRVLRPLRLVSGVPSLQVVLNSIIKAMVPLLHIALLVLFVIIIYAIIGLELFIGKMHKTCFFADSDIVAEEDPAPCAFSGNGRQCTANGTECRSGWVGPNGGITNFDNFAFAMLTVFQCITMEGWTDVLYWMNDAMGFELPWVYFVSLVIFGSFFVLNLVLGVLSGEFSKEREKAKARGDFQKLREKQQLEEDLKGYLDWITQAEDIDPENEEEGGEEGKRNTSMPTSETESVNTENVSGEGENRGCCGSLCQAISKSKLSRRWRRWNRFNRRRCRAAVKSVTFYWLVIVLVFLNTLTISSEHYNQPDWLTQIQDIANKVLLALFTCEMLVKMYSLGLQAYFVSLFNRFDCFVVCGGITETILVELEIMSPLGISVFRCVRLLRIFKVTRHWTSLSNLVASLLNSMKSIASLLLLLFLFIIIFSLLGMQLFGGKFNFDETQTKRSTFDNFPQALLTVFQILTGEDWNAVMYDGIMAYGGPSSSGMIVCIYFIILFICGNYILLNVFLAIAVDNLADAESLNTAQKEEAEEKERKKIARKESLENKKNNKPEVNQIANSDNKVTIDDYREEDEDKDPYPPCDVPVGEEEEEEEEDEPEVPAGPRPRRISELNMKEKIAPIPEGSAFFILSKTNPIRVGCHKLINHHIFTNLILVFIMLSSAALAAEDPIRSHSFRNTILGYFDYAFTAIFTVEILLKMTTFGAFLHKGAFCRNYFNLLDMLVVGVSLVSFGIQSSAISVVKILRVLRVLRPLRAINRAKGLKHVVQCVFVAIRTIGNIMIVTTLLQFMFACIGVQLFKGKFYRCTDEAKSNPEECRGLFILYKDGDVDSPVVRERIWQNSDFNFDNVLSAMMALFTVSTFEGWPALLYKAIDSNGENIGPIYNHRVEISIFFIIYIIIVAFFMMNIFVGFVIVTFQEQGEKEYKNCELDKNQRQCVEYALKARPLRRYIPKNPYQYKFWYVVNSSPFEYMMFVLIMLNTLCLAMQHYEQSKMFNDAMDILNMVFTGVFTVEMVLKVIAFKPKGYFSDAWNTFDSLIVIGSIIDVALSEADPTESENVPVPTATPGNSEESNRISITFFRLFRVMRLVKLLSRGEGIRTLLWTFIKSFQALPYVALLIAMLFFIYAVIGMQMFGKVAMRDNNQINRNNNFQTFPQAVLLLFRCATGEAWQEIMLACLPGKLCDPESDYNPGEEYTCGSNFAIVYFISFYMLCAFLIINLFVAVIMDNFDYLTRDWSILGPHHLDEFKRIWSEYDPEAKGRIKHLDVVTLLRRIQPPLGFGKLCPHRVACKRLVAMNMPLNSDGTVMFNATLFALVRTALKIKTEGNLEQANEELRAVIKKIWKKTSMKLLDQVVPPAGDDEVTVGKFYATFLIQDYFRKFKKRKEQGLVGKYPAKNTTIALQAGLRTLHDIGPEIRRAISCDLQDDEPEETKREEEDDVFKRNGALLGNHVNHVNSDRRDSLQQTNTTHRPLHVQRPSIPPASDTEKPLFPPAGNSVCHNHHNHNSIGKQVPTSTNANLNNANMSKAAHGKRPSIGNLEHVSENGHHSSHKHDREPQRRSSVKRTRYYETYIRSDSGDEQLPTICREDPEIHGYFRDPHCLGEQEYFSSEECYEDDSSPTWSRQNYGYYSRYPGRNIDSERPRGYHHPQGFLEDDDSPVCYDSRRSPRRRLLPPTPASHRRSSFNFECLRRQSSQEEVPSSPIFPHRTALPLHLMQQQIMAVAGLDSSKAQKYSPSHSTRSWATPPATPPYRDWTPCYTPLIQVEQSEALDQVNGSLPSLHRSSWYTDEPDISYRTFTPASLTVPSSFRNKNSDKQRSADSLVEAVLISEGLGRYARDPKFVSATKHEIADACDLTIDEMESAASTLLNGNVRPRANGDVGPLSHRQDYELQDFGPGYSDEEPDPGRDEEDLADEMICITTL
# Chain of Transient receptor potential cation channel subfamily M member 8 (Rattus norvegicus) (Q8R455 whole entry, looked up): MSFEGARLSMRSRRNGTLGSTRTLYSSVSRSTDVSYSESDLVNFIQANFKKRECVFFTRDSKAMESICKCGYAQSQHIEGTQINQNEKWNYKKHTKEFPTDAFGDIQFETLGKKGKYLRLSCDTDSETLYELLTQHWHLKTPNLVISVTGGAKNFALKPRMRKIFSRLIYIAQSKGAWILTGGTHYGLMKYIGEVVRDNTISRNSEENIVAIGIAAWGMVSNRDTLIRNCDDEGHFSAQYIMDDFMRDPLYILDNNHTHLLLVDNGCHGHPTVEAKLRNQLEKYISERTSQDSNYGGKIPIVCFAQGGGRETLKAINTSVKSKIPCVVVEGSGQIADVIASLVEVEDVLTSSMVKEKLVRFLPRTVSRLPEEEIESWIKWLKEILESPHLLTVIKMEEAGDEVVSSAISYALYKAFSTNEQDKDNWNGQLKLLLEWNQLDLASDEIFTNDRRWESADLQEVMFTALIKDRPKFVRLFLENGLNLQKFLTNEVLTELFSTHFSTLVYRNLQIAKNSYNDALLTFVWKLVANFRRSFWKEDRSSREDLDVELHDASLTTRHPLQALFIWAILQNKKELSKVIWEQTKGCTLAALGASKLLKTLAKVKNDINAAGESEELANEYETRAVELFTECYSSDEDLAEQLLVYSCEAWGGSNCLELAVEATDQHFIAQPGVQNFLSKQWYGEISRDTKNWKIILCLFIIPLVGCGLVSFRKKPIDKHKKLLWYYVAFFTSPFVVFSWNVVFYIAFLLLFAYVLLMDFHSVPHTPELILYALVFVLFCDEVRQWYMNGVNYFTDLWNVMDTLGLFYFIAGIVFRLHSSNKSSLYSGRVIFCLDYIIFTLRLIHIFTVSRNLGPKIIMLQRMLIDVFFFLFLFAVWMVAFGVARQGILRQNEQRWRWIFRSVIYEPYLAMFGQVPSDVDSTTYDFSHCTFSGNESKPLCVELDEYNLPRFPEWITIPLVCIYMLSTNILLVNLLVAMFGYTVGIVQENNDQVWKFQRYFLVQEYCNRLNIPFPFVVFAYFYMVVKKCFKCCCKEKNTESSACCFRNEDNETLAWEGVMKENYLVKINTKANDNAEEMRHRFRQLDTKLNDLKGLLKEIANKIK
# Chain of Transient receptor potential cation channel subfamily V member 1 (Rattus norvegicus) (O35433 whole entry): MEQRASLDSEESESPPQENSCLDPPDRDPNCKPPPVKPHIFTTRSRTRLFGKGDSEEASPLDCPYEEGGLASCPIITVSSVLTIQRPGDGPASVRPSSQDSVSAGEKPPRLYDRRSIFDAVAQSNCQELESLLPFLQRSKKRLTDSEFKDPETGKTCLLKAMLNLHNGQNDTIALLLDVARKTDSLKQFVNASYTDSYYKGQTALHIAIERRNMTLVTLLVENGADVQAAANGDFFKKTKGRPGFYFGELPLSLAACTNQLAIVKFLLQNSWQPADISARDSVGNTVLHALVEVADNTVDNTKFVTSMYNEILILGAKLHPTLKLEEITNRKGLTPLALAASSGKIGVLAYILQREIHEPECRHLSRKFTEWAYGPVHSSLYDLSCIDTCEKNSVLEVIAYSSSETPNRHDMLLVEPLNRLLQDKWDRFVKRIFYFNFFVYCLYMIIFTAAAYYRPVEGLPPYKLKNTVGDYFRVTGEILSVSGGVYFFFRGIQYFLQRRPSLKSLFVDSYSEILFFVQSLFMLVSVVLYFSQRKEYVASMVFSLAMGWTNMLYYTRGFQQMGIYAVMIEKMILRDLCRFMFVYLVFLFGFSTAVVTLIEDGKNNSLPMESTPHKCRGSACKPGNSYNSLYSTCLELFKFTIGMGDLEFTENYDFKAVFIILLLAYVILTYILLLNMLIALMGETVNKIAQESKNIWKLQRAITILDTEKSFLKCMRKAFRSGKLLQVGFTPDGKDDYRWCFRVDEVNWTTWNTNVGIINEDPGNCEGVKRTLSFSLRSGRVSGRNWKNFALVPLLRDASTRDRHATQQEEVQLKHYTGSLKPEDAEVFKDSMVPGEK
structure (smiles),measurement,setting,value
Cc1nnsc1C(=O)Nc1ccc(-n2nc(C(F)(F)F)cc2C(F)(F)F)cc1,IC50,[1],10 nM
CC1=C(c2cnc(NC(=O)c3c(F)cccc3F)cn2)CN(c2ncc(C)s2)CC1,IC50,[2],400 nM
COc1ccc(OC)c(-c2ccc(NC(=O)c3ccncc3F)cc2)c1,IC50,[3],1400 nM
O=C(Cc1ccccc1)N1N=C(C(F)(F)F)CC1(O)c1ccccc1C(F)(F)F (centres undefined),IC50,[4],80000 nM
same,IC50,[5],49000 nM
COc1cccc(C2(O)CC(C(F)(F)F)=NN2C(=O)Cc2ccccc2)c1 (centres undefined),inhibition,MDA-MB-231,inactive
same,inhibition,[6],37%
same,inhibition,[7],11%
same,inhibition,[8],inactive
same,inhibition,[9],inactive
same,inhibition,[10],inactive
same,inhibition at 10 µM,hERG (KCNH2),9.1%
same,half-life,[11],8.2 min
same,half-life,[12],3.3 min
same,solubility,[13],16.8 µg/mL
same,Stability,[14],93.2%
same,logP,[15],4.4
same,inhibition (INH),[16],Not Active
same,inhibition,[17],inactive

# Reference: ChEMBL document CHEMBL4118190, “An SAR study of hydroxy-trifluoromethylpyrazolines as inhibitors of Orai1-mediated store operated Ca2+ entry in MDA-MB-231 breast cancer cells using a convenient Fluorescence Imaging Plate Reader assay” (Bioorg Med Chem, 2018)
